Results as given in ChEMBL document CHEMBL3098028, “Synthesis and in vitro and in vivo pharmacological evaluation of new 4-aminoquinoline-based compounds” (ACS Med Chem Lett, 2013).

Assays:
Plasmodium falciparum [1] = assay: Antiplasmodial activity against chloroquine-sensitive Plasmodium falciparum 3D7 after 24 hrs by [3H]hypoxanthine incorporation assay; format: functional, organism-based
Procedure, shortened: (§1)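 Antiplasmodial testing was done at the Swiss Tropical and Public Health Institute. Chloroquine, the reference drug, was tested as its diphosphate salt.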

Plasmodium falciparum [2] = assay: Antiplasmodial activity against chloroquine-resistant Plasmodium falciparum K1 after 24 hrs by [3H]hypoxanthine incorporation assay; format: functional, organism-based; procedure, shortened: as §1
Plasmodium falciparum [3] = assay: Antiplasmodial activity against chloroquine-resistant Plasmodium falciparum W2 after 24 hrs by [3H]hypoxanthine incorporation assay; format: functional, organism-based; procedure, shortened: as §1
Plasmodium falciparum [4] = assay: Resistance index, ratio of IC50 for chloroquine-resistant Plasmodium falciparum K1 to IC50 for chloroquine-sensitive Plasmodium falciparum 3D7; format: functional
Plasmodium berghei = assay: Antimalarial activity against Plasmodium berghei ANKA infected in C57BL/6 mouse assessed as reduction in parasitemia at 15 mg/kg, po qd for 4 days measured on day 7 by light microscopic analysis relative to control; format: functional; set-up: scale not given: the % may be the effect or the level left

Row | Structure (SMILES) | IC50 (Plasmodium falciparum [1]) [nM] | IC50 (Plasmodium falciparum [2]) [nM] | IC50 (Plasmodium falciparum [3]) [nM] | Ratio IC50 (Plasmodium falciparum [4]) | Activity (Plasmodium berghei) [%]
1 | CC(C)(C)n1nnnc1C(NCCCCNc1ccnc2cc(Cl)ccc12)c1ccccc1 (configuration not stated) | 2 | 8 | 20 | 4 | –
2 | Clc1ccc2c(NCCNC(c3ccccc3)c3nnn[nH]3)ccnc2c1 (configuration not stated) | – | 14900 | – | – | –
3 | COc1ccc(C(NCCNc2ccnc3cc(Cl)ccc23)c2nnn[nH]2)cc1 (configuration not stated) | – | 13200 | – | – | –
4 | CCN(CC)CCCC(C)Nc1ccnc2cc(Cl)ccc12 (configuration not stated) [CHLOROQUINE] | – | – | – | – | 90.6
